Active and inactive are the calls of the source.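 Rule for the calls: active = fitted IC50 for falling signal at or below ten times the top tested dose; inconclusive = flat fit with 30 to 70% signal loss, or poor fit; inactive = the rest.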
Tested on: ldlA[mSR-BI] CHO cells viability, CellTiter-Glo ATP, 3 h
Test: ATP-based viability of SR-BI CHO cells – cell-based, CellTiter-Glo luminescence, 3 h, dry powder, cytotoxicity control for SR-BI HDL uptake inhibitor project, dose response (AID 588830)
How it was run: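 Test system: ldlA[mSR-BI] cells, scavenger receptor B1-expressing line / Medium: PSG and 10% FCS in Ham's F12 / Dosing: 8-concentration series per compound, added by pin transfer / Timing: 3 h at 37 °C, then 10 min with reagent / Signal: luminescence of cellular ATP via Cell Titer Glo reagent / Measure: cytotoxicity IC50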

Compound: O=C(Nc1cc(Cl)ccc1Cl)c1cc(Cl)ccc1NS(=O)(=O)c1ccc(Cl)c([N+](=O)[O-])c1
- IC50: > 70 µM (inactive)

Source: PubChem BioAssay AID588830 (Broad Institute, 2011)
